In the library only some 3.8% were active in any assay of this set; here they are far more common.
NPY-Y1 PAM-ag: potentiators or agonists of human neuropeptide Y receptor Y1 | P25929 | NPY-Y1 expressing cells, potentiator/agonist activation | activation, % at 3.6 µM | hit rate 0.37% among 220,000; in the data active = activation above about 33%, passing the limit was not always enough;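 also: cells stimulated with NPY at EC10 then isoproterenol at EC100; 0% = low agonist plus stimulus and 100% = saturating agonist plus stimulus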
NPY-Y2 PAM-ag: potentiates or activates human NPY-Y2 receptor; P49146; activation, % at 3.6 µM; hit rate 0.45% among 220,000; cells expressing NPY-Y2, potentiator/agonist read-out; in the data active = activation above about 27%;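 also: cells stimulated with NPY near EC25 plus isoproterenol at EC100; 0% = vehicle plus submaximal agonist and 100% = vehicle plus saturating agonist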
Target sequence (P49146 whole entry, looked up): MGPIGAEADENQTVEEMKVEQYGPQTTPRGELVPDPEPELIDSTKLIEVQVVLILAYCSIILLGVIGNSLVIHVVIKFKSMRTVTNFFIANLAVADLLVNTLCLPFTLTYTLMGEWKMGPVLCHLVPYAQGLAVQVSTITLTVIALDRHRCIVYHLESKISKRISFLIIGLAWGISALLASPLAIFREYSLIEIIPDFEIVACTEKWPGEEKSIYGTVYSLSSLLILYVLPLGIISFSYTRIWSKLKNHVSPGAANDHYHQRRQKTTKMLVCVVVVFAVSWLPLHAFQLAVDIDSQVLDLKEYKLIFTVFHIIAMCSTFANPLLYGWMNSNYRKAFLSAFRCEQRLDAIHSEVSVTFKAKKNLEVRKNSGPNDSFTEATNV
RAM network inh: yeast RAM network inhibition; inhibition, % at 50 µM; S. cerevisiae dse1pr::URA3 reporter, 5-FOA growth OD615, 2 d; analog-sensitive cbk1-as2 kinase mutant strain; hit rate 1.8% among 190,000; AID 868;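 active = inhibition above a set limit, 3 SD over mean compound inhibition, cut at about 8.4% in these data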;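 also: 0% = DMSO-only wells with no growth and 100% = 10 µM 1-NA-PP1 full growth; inhibition rescues growth on 5-FOA so higher OD means more RAM inhibition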
INS promoter inh: TRM-6 insulin promoter activity inhibition; TRM-6 cells, insulin promoter-eGFP reporter, imaging; reporter expression induced with tamoxifen; inhibition, % at 2 µM; hit rate 0.9% among 130,000; AID 1273;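 active = inhibition above the mean plus 3 SD, with well images judged a real hit on visual review, cut at about 60% in these data, passing the limit was not always enough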
NPY Y2 blocker: blocks the human neuropeptide Y Y2 receptor. NPY-Y2 expressing cells, antagonist mode. P49146. hit rate 0.99% among 140,000. inhibition, % at 2.7 µM; in the data active = inhibition above about 17%;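 also: 0% = vehicle with agonist challenge and 100% = reference antagonist with challenge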
NPY Y1 blocker: NPY-Y1 (human) receptor antagonism; P25929; HEK293-CNG Y1 cells, membrane potential fluorescence; NPY at EC95, then isoproterenol; inhibition, % at 3.6 µM; hit rate 1% among 200,000;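 active = inhibition above the campaign mean inhibition of all tested compounds plus 3 SD, cut at about 20% in these data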;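 also: 0% = DMSO wells given NPY plus isoproterenol and 100% = isoproterenol alone without NPY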
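Benchmarks – high control isoproterenol alone, low control NPY with isoproterenol · Material – HEK293 Y1/CNG channel cell line · Times – dye 3 h, compound 60 min room temperature, stimulation 45 min · Probe or stimulus – NPY (25 nM), isoproterenol (1 µM), Ro 20-1724 (25 µM) · Evaluation – % inhibition of NPY effect · Signal – fluorescence, membrane potential probe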
* marks the source's active call; other numbers are inactive results; . = not tested or not shown.

SMILES | NPY-Y1 PAM-ag | NPY-Y2 PAM-ag | RAM network inh | INS promoter inh | NPY Y2 blocker | NPY Y1 blocker
O=C1CCCC/C1=C/NCc1ccc(F)cc1 | 14 | -9 | 0 | 20 | . | -4
COc1ccc(-c2cc(C(=O)NNC3=NCCC3)c3c(C)nn(-c4ccccc4)c3n2)cc1 | 2 | 2 | 0 | . | . | 0
CCC(C)NC(=O)CSc1nc2c(sc(=S)n2Cc2ccco2)c(=O)n1-c1ccccc1 (centres undefined) | -23 | -40 | 6 | -33 | 12 | 18
C=CCC(Nc1ccccc1)c1ccc(OC)c(OC)c1 (centres undefined) | 13 | 9 | . | . | . | .
Cn1ncc(Cl)c1C(=O)Nc1ccc(Cl)cn1 | 17 | -4 | 2 | 0 | 1 | -1
CC(Oc1ccc([N+](=O)[O-])cc1Cl)C(=O)Nc1ccc(C(N)=O)cc1 (centres undefined) | 13 | 13 | 5 | . | . | -1
CCOC(=O)c1c(-c2ccccc2)csc1NC(=O)CSc1nc(N)cc(N)n1 | 0 | 1 | 5 | . | -1 | -1
O=C(c1ccc(OC2CCN(C(=O)C3CC3)CC2)cc1)N(CCO)Cc1ccccc1 | 5 | 5 | . | . | . | .
O=c1c2ccccc2nc(SCc2cccc(F)c2)n1C1CCCC1 | -8 | -7 | 11* | . | 8 | 3
CCOc1ccc2c(c1)-c1c(ssc1=S)C(C)(C)N2 | 44* | 45* | 8 | -46 | -10 | -14
Cc1cc(-c2ccco2)n(-c2ccccc2)n1 | 105* | 101* | 0 | . | 3 | -15
CCN(c1ccccc1)S(=O)(=O)c1ccc(OCc2c(C)noc2C)cc1 | -9 | -11 | 10* | -17 | 3 | -1
O=C(CSc1cc(Cl)ccc1Cl)NCC(=O)Nc1ccc(F)c(F)c1F | -6 | 7 | 9.4* | -53 | 3 | 1
CSc1cccc(NC(=O)/C=C/c2cccc(Cl)c2)c1 | -2 | -13 | 9.1* | -57 | 3 | -5
O=C(C1CCC1)N1CCc2cc(S(=O)(=O)NCC3COc4ccccc4O3)ccc21 (centres undefined) | -49 | -24 | 4 | 25 | 20* | 24*
CC(C)CC(COCc1ccc([N+](=O)[O-])cc1)N1CCN(C(=O)c2ccc(C(F)(F)F)cc2)CCC1=O (centres undefined) | -6 | 1 | 2 | 0 | 9 | 12
N#CCCn1nc(-c2ccccc2)cc1Nc1ccccc1NC(=O)c1cccs1 | -9 | -2 | 0 | 11 | 0 | -2
Cc1cc(Br)ccc1OCC(=O)N(Cc1nc(-c2ccccc2)no1)C(C)C | -27 | -18 | 11* | -100 | 14 | 10
Cc1cc(C(=O)Oc2cccnc2)ccc1[N+](=O)[O-] | -15 | -14 | 2 | 83* | -2 | 2
COc1ccccc1NS(=O)(=O)c1cccc(C(=O)OCc2nc3ccccc3s2)c1 | -3 | -2 | 8.4* | 8 | 5 | 7
N#Cc1nc(COc2ccc(F)cc2)oc1N1CCC(Cc2ccccc2)CC1 | -69 | 5 | 9.9* | -294 | 37* | 32*
N#CC(C#N)=CNc1cccnc1 | 11 | 4 | . | . | . | .
COc1ccc2c(c1)c(CC(=O)Nc1ccccc1OC)c(C)n2C(=O)c1ccc(Cl)cc1 | -27 | -13 | 4 | . | 18* | 20*
Cc1ccc(C(=O)NC2CCN(CC(=O)Nc3cccc([N+](=O)[O-])c3)CC2)cc1 | 6 | -2 | 2 | -18 | . | -2
Cc1cc(=O)oc2cc(OCC(=O)Nc3ccc(S(=O)(=O)N(C)C)cc3)ccc12 | -18 | -13 | . | . | . | .
SMILES | NPY-Y1 PAM-ag | NPY-Y2 PAM-ag | RAM network inh | INS promoter inh | NPY Y2 blocker | NPY Y1 blocker
COC(=O)c1ccc(Oc2ccc(C(C)(C)C)cc2)c([N+](=O)[O-])c1 | 9 | -12 | 8.4* | 24 | 0 | 0
CCN(C(=O)COC(=O)c1ccc(OCc2c(C)noc2C)cc1)c1ccccc1 | 1 | 3 | 3 | -14 | 0 | -2
COc1ccc(CN2C(=O)c3cccc4cccc(c34)C2=O)cc1 | 0 | 3 | . | . | . | .
O=C(NCc1ccccc1)C1=C[C@@H](c2coc3ccccc3c2=O)C[C@@H](OCc2ccc(CO)cc2)O1 | -7 | -4 | 8.5* | . | . | -2
O=C(CN(Cc1cccs1)C(=O)c1csnn1)NC1CCCC1 | -20 | 8 | 1 | -414 | 0 | 6
CCOc1ccc2nc(NC(=O)CC3Oc4ccccc4NC3=O)sc2c1 (centres undefined) | 30 | 18 | . | . | . | .
CCOc1ccc2nc(SCc3ccc(CC(=O)O)cc3)c(C#N)cc2c1 | -19 | -16 | 9.5* | -24 | . | 12
O=C(Cc1cccs1)N(Cc1ccco1)C1(C(=O)NC2CCCCC2)CCCCC1 | 9 | -11 | 1 | -23 | 30* | 50*
COc1ccc(C(=O)NCc2nnc(SCC(=O)NO)n2Cc2ccccc2)cc1 | 1 | 0 | 1 | . | . | -1
CC(C)N=c1scc(-c2ccco2)n1/N=C/c1ccc(O)c(O)c1 | 50 | 34* | -1 | -5 | -6 | -5
CCCCc1ccc(/C=C2\C(=O)ON=C2c2ccccc2)s1 | 3 | -5 | 8.8* | . | 3 | 0
O=C(Nc1ccc(C2=NCCN2)cc1)c1ccc(C(=O)Nc2ccc(C3=NCCN3)cc2)c([N+](=O)[O-])c1 | 18 | 13 | . | . | . | .
CCN(Cc1ccccc1)C(c1ccc(C(F)(F)F)cc1)c1nnnn1C(C)(C)C (centres undefined) | 10 | -24 | 11* | 7 | 4 | 10
COc1cccc(CCC(=O)O)c1OC | -10 | -21 | 3 | 89* | 8 | 10
Cn1c(C(=O)OCC(=O)NCCc2ccccc2)cc2sccc21 | -24 | -14 | 1 | -26 | 5 | 16
N#Cc1ccsc1NC(=O)COc1ccc(-c2nnco2)cc1 | 14 | 13 | 3 | 65* | 0 | -2
COC(=O)CSc1nn(-c2ccc(F)cc2)c(=S)s1 | -7 | -8 | 2 | -32 | . | 7
O=C(Nc1ccc(/C=C/c2nc3ccccc3o2)cc1)c1ccc(F)cc1 | -6 | 9 | 7 | -46 | 10 | 0
COc1cc(/C=N/OCC(=O)NC2CCCCC2C)ccc1OCc1ccc(Cl)cc1 (centres undefined) | -9 | 4 | 11* | -24 | 5 | 6
COc1cccc(-c2csc3nc[nH]c(=O)c23)c1 | -16 | -14 | 1 | 89* | 6 | 1
Cc1cc([N+](=O)[O-])nn1CCCC(=O)Nc1cc(Oc2ccc(F)cc2)cc([N+](=O)[O-])c1 | 8 | -12 | 8.9* | -133 | 2 | 1
CCC(NC(=O)c1ccccc1NC(=O)c1ccco1)C(=O)NNC(=O)c1ccncc1 (centres undefined) | 0 | -2 | . | . | . | .
CC(=O)Nc1cc2c(=O)n(Cc3ccccc3)c(C)nc2cc1N1CCOCC1 | 3 | 1 | 1 | . | 3 | 4
COc1ccc(N(CC(=O)Nc2ccccc2C(N)=O)S(=O)(=O)c2ccc(C)c([N+](=O)[O-])c2)cc1 | 15 | 16 | 10* | 39 | . | -1
COc1cccc(C(=O)NC(c2ccccc2)C2CCCC2)c1 (centres undefined) | 7 | -9 | 4 | . | . | 22*
CC1CCCC(C)N1C(=O)CSc1nnc(-c2c[nH]c3ccccc23)o1 (centres undefined) | 10 | 8 | 4 | 43 | 6 | -1

Compound activity deposited in PubChem BioAssay by several laboratories.
